# Shown are actives, neighbours in structure and some others; about 11% of the full set was active somewhere.
# M1 ag = activates the M1 muscarinic receptor. CHO-M1 cells, Fluo-4 calcium fluorescence, agonist mode; active compounds read high. B-score at 10 µM. 64,000 compounds, 3% hits. AID 626;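 active = fluorescence rise, raw or as B-score row- and column-corrected plate score, outside the 99.7% band of its plate's samples, either direction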
# RORA act = activates the human nuclear receptor RORA. P35398. CHO-K1 Gal4-RORA LBD luciferase reporter, luminescence; percent increase over mock-subtracted basal signal. activation, % at 10 µM. 65,000 compounds, 1.5% hits. AID 560;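 active = activation above the mean of all tested compounds plus 3 SD, cut at about 49% in these data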
# Htt clearance = compounds clearing mutant huntingtin protein; HeLa Exon1htt(103Q)mCFP, aggregate imaging; zero = plate's median compound well; inhibition, % at 1.5 µM; 47,000 compounds, 0.42% hits; AID 853;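 active = inhibition of aggregate fluorescence above about 70%, also judged a hit by eye on the cell image, limit read from the data, passing the limit was not always enough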;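 note: cells exposed to compound for three days before fixation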
# SF1 activator = activators of human nuclear receptor SF-1 | 65,000 compounds, 1.9% hits | activation, % at 10 µM | AID 522 | Q13285 | CHO-K1 Gal4-SF-1 LBD luciferase reporter; % increase over DMSO SF-1-specific signal;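 active = activation above the mean activation of all tested compounds plus 3 SD, cut at about 50% in these data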
#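 Assay system: CHO-K1 cells co-transfected with Gal4 DBD–human SF-1 LBD, 5xGal4 luciferase reporter / Input: 4,000 cells per well / Incubation: 20 h compound exposure at 37 °C after 1 h cell settling / Detection: SteadyLite luciferase luminescence / Control set: DMSO negative control and −SF1 background wells / Replication: one test per compound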
# M1 antagonist = M1 muscarinic receptor (rat) antagonism; P08482; CHO-M1 cells, Fluo-4 calcium, ACh EC80 antagonist mode; active compounds read low; B-score at 10 µM; 64,000 compounds, 3.4% hits; AID 628;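 active = calcium fluorescence response, raw or row-and-column corrected B-score, differing from the plate sample mean either way at a set confidence level, mostly lower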
# Target sequence (P08482 whole entry, looked up): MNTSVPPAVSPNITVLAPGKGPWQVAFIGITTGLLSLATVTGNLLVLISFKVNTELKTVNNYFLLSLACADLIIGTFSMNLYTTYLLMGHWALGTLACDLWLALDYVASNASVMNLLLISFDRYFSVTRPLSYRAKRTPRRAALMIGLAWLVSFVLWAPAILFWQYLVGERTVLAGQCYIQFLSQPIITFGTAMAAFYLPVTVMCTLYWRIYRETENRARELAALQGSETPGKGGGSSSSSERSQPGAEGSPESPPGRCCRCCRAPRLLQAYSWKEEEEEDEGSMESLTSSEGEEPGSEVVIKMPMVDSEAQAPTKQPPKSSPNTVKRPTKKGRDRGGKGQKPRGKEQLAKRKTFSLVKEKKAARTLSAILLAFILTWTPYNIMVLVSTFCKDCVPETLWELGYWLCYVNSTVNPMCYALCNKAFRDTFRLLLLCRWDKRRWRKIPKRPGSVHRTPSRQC
# D1 allo mod = allosteric modulators of human D1 dopamine receptor | P21728 | HEK293 D1, CRE-luciferase, dopamine EC30 potentiation; actives deviate in either direction | B-score at 10 µM | 58,000 compounds, 5.9% hits;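 active = luminescence count or its row- and column-corrected plate score outside the 99.7% band of the plate's sample wells, on either side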
# D1 mod confirm = confirmation of human D1 dopamine receptor allosteric modulators. shares compounds with D1 allo mod. HEK293 D1 CRE-luciferase, dopamine EC30 potentiation; active compounds read high. luminescence at 10 µM. 2,200 compounds, 88% hits. AID 642;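 active = luminescence in either of two replicates above the same-plate mean plus 3 SD of the low-dose dopamine control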
# D1 ag no DA = activates D1 CRE-luciferase signal without dopamine present; shares compounds with D1 allo mod; HEK293 D1 CRE-luciferase, luminescence, no dopamine; active compounds read high; luminescence at 10 µM; 1,900 compounds, 0.8% hits; AID 646; in the data active = luminescence above about 3900
# Isoprot counter = alters isoproterenol CRE-luciferase response in HEK293 cells; 2,200 compounds, 63% hits; shares compounds with D1 allo mod; calls only at 10 µM; HEK293 D1 CRE-luciferase, isoproterenol EC30 counter-screen;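 active = luminescence in either replicate above plate mean of wells with a partly effective reference agonist dose plus 3 SD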;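 note: isoproterenol raises cAMP through native beta-adrenoceptor Gs so signal bypasses D1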
# A number is an active result; - = inactive; . = no result given; + = active, no number.
SMILES,M1 ag,RORA act,Htt clearance,SF1 activator,M1 antagonist,D1 allo mod,D1 mod confirm,D1 ag no DA,Isoprot counter
O=C(CN1C(=O)c2ccccc2S1(=O)=O)c1ccccc1,-,-,.,-,-,.,.,.,.
O=S(=O)(Nc1ccc(N2CCCCC2)cc1)c1cccs1,-,-,.,-,-,-,.,.,.
O=C(Cn1c(=O)n(Cc2ccc3c(c2)OCO3)c(=O)c2ccccc21)N1CCCc2ccccc21,-,-,-,-,-,6,10984,-,+
CCCCOC(=O)n1c(SCC(=O)N(CC)CC)nc2ccccc21,-,-,-,-,-,-,.,.,.
O=c1c2ccccc2nc(-c2ccco2)n1Cc1ccccc1,-,-,-,-,-,7.79,19492,-,+
O=C(c1ccc2c(c1)OCO2)N1CCc2ccccc2C1,-,66.0,.,-,-,21.8,18384,-,+
COc1ccc(C2=Nn3c(nnc3-c3ccc(OC)cc3)SC2)cc1,-,-,.,-,-,8.12,16788,-,+
CCNc1nc(NC(C)(C)C)nc(N(C#N)CC)n1,-,-,-,-,-,29.9,23548,-,+
CC(C)C1C(C#N)=C(N)Oc2n[nH]c(-c3cccs3)c21 (stereo unspecified),-,-,-,-,-,3.63,8472,-,-
COc1ccccc1NC(=O)c1ccc(NS(=O)(=O)c2c(C)noc2C)cc1,-,-,.,-,-,-,.,.,.
COc1ccc(CNc2nc(-c3cccnc3)nn2C(=O)c2cccs2)cc1,-,-,.,-,-,-,.,.,.
CCOC(=O)c1ccc(S(=O)(=O)n2c(CN3CCCCC3)nc3ccccc32)cc1,-,-,-,-,-,-,.,.,.
OCCn1c(Cl)nc2ccccc21,.,.,-,.,.,.,.,.,.
CCC(C)C(=O)Nc1nc(C)c(-c2csc(Nc3cc(OC)ccc3OC)n2)s1 (stereo unspecified),.,.,-,.,.,.,.,.,.
C=C(C)CSc1nc(N)c2c(C)c(C)sc2n1,-,-,.,-,-,11,16788,-,+
CCOC(=O)CN(C(=O)CSc1nnc(-c2ccc(OC)c(OC)c2)o1)c1ccc(F)cc1,-,-,.,-,-,3.1,8044,-,-
COc1ccc2cc3c(N)nn(C(=O)Cc4ccccc4OC)c3nc2c1,-,-,.,-,-,2.6,8828,-,-
CN(C)c1nc(N)nc(CSc2nnnn2-c2ccccc2)n1,.,.,-,.,.,.,.,.,.
c1cc2c(cc1C1=Nn3c(nnc3C3CCCCC3)SC1)OCO2,-,-,.,-,-,28,25488,-,+
CCSc1ncc(Cl)c(C(=O)Nc2ccc(S(=O)(=O)Nc3onc(C)c3C)cc2)n1,-,-,-,-,-,5.6,11540,-,-
COc1cc(CN(C(=O)c2ccco2)c2ccc(C)cc2)ccc1O,-,-,-,-,-,9.5,13744,-,+
CCSc1oc(-c2ccco2)nc1S(=O)(=O)c1ccc(F)cc1,-,-,.,-,-,4.65,11820,-,-
COc1ccc(CC(=O)Nc2ccc(-c3nnc(-c4ccccc4)o3)cc2)cc1OC,-,-,.,-,-,-,.,.,.
COC(=O)C1CCN(S(=O)(=O)c2c(C)n(C)c(=O)n(C)c2=O)CC1,-,-,-,-,-,1.4,-,-,-
c1ccc(Nc2nc3ccccc3n3cnnc23)cc1,-,-,.,-,-,4.19,15712,-,-
SMILES,M1 ag,RORA act,Htt clearance,SF1 activator,M1 antagonist,D1 allo mod,D1 mod confirm,D1 ag no DA,Isoprot counter
COc1nc(/C(N)=N/O)nc(N2CCCCC2)n1,-,-,-,-,-,13,24932,-,+
Cc1ccc2nc(NC(=O)c3ccc(Cn4cc(Cl)cn4)o3)sc2c1,-,55.4,.,-,-,6.59,-,-,-
CC(C)CCn1c(NCCc2ccccc2)nc2c1c(=O)n(C)c(=O)n2C,-,-,.,-,-,-,.,.,.
Cc1cccc2cc(C#N)c(NCCNS(=O)(=O)c3ccc4c(c3)OCCO4)nc12,-,-,-,-,-,-,.,.,.
Clc1ccc2[nH]c3c(NCCN4CCOCC4)ncnc3c2c1,-,-,.,-,-,-,.,.,.
COc1ccc(NC(=O)c2ccc(NS(=O)(=O)c3c(C)noc3C)cc2)cc1OC,-,-,.,-,-,8.8,5712,-,-
Cc1ccc(-n2nnnc2SCc2nnc(-c3ccccc3Br)o2)c(C)c1,-,-,.,-,-,-,.,.,.
O=C(NCc1ccco1)C(c1ccccc1)N(C(=O)Cc1cccs1)c1ccccc1F (stereo unspecified),.,.,-,.,.,.,.,.,.
O=C(c1ccc(S(=O)(=O)N2CCCCC2)cc1)N1CCN(Cc2ccc3c(c2)OCO3)CC1,-,-,-,-,-,-,.,.,.
Cc1ccc(N=C2CCCN2Cc2ccccc2)c(C#N)c1,.,.,-,.,.,.,.,.,.
COCCCNc1nc(-c2ccncc2)nc2ccccc12,-,-,-,-,-,5.7,6996,.,+
CC1(C)Cc2c(c(-c3ccco3)nc3n[nH]c(N)c23)CO1,-,-,-,-,-,11.4,17288,-,+
CC(C)Oc1ccc2c3c(c(=O)oc2c1)CCC3,-,-,-,-,-,5.8,11556,-,+
N#CC1=C(N)Oc2c(oc(CO)cc2=O)C12C(=O)Nc1ccc(Cl)cc12 (stereo unspecified),-,-,.,-,-,-,.,.,.
Cc1ccc2c(c1)c1cccc3c1n2CCN3CCC(N)=O,-,-,-,-,-,-,.,.,.
Cc1ccc(CCNC(=O)C2CCN(C(=O)N(C)C)CC2)cc1,-,-,.,-,-,-,.,.,.
CCCn1c(SCC(=O)N2c3ccccc3CCc3ccccc32)nc2c1c(=O)n(C)c(=O)n2C,.,.,-,.,.,.,.,.,.
COc1ccc(-n2c(C)nc3cc(C(=O)N4CCOCC4)ccc32)cc1,-,-,.,-,-,-,.,.,.
CC(=O)Nc1cccc(-c2nc3ccccc3c(=O)o2)c1,-,-,-,-,-,-,.,.,.
COC(=O)C1=[N+]([O-])OC(C(=O)OC)C1c1c[nH]c2ccccc12 (stereo unspecified),-,-,-,-,-,4.2,-,-,-
COC(=O)c1cccc(Nc2nc3ccccc3nc2C)c1,-,-,.,-,-,5.2,9552,-,+
Cc1cc(NC(=O)CN2C(=O)C3CC=CCC3C2=O)no1 (stereo unspecified),-,-,.,-,-,-,.,.,.
CCn1c(CSc2nnc(C)n2-c2ccccc2)nc2cc(S(=O)(=O)N(C)C)ccc21,-,-,-,-,-,1.8,-,-,-
CC1CCN(c2nc3c(c(=O)[nH]c(=O)n3C)n2Cc2ccccc2Cl)CC1,-,-,-,-,-,6.2,14268,-,+
S=c1[nH]nc(-c2ccco2)n1Cc1ccccc1,-,-,.,-,-,.,.,.,.
CCc1nc2ccccc2c(C(=O)OCC(=O)NCc2ccco2)c1C,-,-,.,-,-,4.36,8196,-,-
